Experimental findings from ChEMBL document CHEMBL1641563, “Synthesis and antihyperglycemic activity of phenolic C-glycosides” (2011) are described below.

Assay type in all cases: functional
Assay [1] has as its system Rattus norvegicus. Nature of the assay: Antihyperglycemic activity against streptozotocin-induced Sprague-Dawley albino rat diabetic model assessed as area under the 0 to 5 hrs blood glucose response curve (0-5 hrs AUC) at 25 mg/kg, po after 48 hrs by glucometer. The method, boiled down:
(§1)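 Male Sprague–Dawley rats, fasted overnight, received STZ 60 mg/kg ip in 0.1 M citrate pH 4.5. Rats with glucose 140–270 mg/dl at 48 h were used, n = 5 per group. Compound was given at 25 mg/kg orally in 1.0% gum acacia, with vehicle controls, and a sucrose load of 2.5 g/kg followed 30 min later. Glucose was read by glucometer at 1–6 h and 24 h. Percent activity came from AUC versus control, with Dunnett's test.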

For assay [2], the system named is Rattus norvegicus. The assay is described as follows: Antihyperglycemic activity against streptozotocin-induced Sprague-Dawley albino rat diabetic model assessed as area under the 0 to 24 hrs blood glucose response curve (0-24 hrs AUC) at 25 mg/kg, po after 48 hrs by glucometer. An outline of the steps:
as §1

In another assay the test system is L6. Nature of the assay: Antihyperglycemic activity against rat L6 cells assessed as increase in glucose uptake by liquid scintillation counting. More on the design: concentration or dose not given beside the values. An outline of the steps: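 L6 myoblasts were grown in DMEM with 10% FBS, then differentiated into myotubes for 7–8 days in 2% FBS. Myotubes were treated with compound at 10 or 50 µM for 18 h and washed in Krebs–Ringer HEPES. Uptake of 2-deoxy-[3H]-D-glucose (3 µCi, plus 20 µM unlabelled) was measured over 15 min. Non-specific uptake was taken with 10 µM cytochalasin B. Counts (cpm/well) were compared with controls.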

The subject of assay [3] is Rattus norvegicus. Nature of the assay: Antihyperglycemic activity against streptozotocin-induced Sprague-Dawley albino rat diabetic model assessed as reduction in blood glucose at 25 mg/kg, po after 24 hrs. Also noted: scale not given: the % may be the effect or the level left. An outline of the steps:
as §1

For `CN(C)C(=N)NC(=N)N` [METFORMIN], the Activity with Rattus norvegicus [1] turned out to be 27.2%; in the assay on Rattus norvegicus [2] it was 24.1%; in the assay on L6 it was 19.4%.

Regarding `OC[C@H]1O[C@@H](c2c(O)ccc3cc(Cc4ccc(O)cc4)oc23)[C@H](O)[C@@H](O)[C@@H]1O`, the Activity is on record as 9.78% in the assay on Rattus norvegicus [1] and 11.2% in the assay on Rattus norvegicus [2].

For the compound `COC(=O)c1c(O)cc(O)c([C@@H]2O[C@H](CO)[C@@H](O)[C@H](O)[C@H]2O)c1O`, the Activity in the assay on Rattus norvegicus [1] came to 7.27%; in the assay with Rattus norvegicus [2], 2.9%.

Regarding `O=c1c(O)c(-c2ccc(O)c(O)c2)oc2cc(O)c([C@@H]3O[C@H](CO)[C@@H](O)[C@H](O)[C@H]3O)c(O)c12`, the Activity with Rattus norvegicus [1] is listed as 15.6%; with Rattus norvegicus [2] it was 8.56%.

Consider `O=C1c2c(cc(O)c([C@@H]3O[C@H](CO)[C@@H](O)[C@H](O)[C@H]3O)c2O)OC(c2ccc(O)cc2)C1O` (stereo not given in full), for which the Activity in the assay on Rattus norvegicus [1], in the assay on Rattus norvegicus [3] and in the assay on Rattus norvegicus [2] was 23.8% throughout.

With `O=C1c2c(cc(O)c([C@@H]3O[C@H](CO)[C@@H](O)[C@H](O)[C@H]3O)c2O)OC(c2ccc(O)c(O)c2)C1O` (stereo not given in full), the results for the Activity with Rattus norvegicus [1], in the assay on Rattus norvegicus [2] and in the assay with L6 were 17.6%, 12.8% and 10.2%, respectively.

`OC[C@H]1O[C@@H](c2c(O)cccc2O)[C@H](O)[C@@H](O)[C@@H]1O`: the Activity in the assay on Rattus norvegicus [1] was found to be 12.7%; in the assay with Rattus norvegicus [2] it was 22.3%.

With `CC(=O)c1c(O)cc(O)c([C@@H]2O[C@H](CO)[C@@H](O)[C@H](O)[C@H]2O)c1O`, the Activity in the assay with Rattus norvegicus [1] stood at 18%; in the assay with Rattus norvegicus [2], 20.9%; with L6, 15.3%.

With `COC(=O)c1c(O)c([C@@H]2O[C@H](CO)[C@@H](O)[C@H](O)[C@H]2O)c(O)c([C@@H]2O[C@H](CO)[C@@H](O)[C@H](O)[C@H]2O)c1O`, the Activity with Rattus norvegicus [1] is 11.5%; in the assay on Rattus norvegicus [2], 7.78%; in the assay with L6 it was 10.8%.

Turning to `O=C1Oc2c(ccc(O)c2[C@@H]2O[C@H](CO)[C@@H](O)[C@H](O)[C@H]2O)/C1=C\c1ccc(O)cc1`, the values for the Activity in the assay on Rattus norvegicus [1], in the assay with Rattus norvegicus [2] and in the assay with L6 were 17.2%, 29% and 16%, respectively.

`O=C(CC(O)c1ccc(O)c(O)c1)c1ccc(O)c([C@@H]2O[C@H](CO)[C@@H](O)[C@H](O)[C@H]2O)c1O` (stereo not given in full): the Activity in the assay on Rattus norvegicus [1] is 20%; in the assay with Rattus norvegicus [2], 19.5%.

Consider `O=C1CC(c2ccc(O)cc2)Oc2cc(O)c([C@@H]3O[C@H](CO)[C@@H](O)[C@H](O)[C@H]3O)c(O)c21` (stereo not given in full), for which the Activity in the assay on Rattus norvegicus [1] worked out at 8.41%; in the assay on Rattus norvegicus [2] it was 15.1%; with L6, 12.2%.

As for `O=c1cc(-c2ccc(O)c(O)c2)oc2c([C@@H]3O[C@H](CO)[C@@H](O)[C@H](O)[C@H]3O)c(O)ccc12`, the Activity with Rattus norvegicus [1] was 14.3%; in the assay on Rattus norvegicus [2], 16.1%.

For `O=C(CCc1ccccc1)c1c(O)cc(O)c([C@@H]2O[C@H](CO)[C@@H](O)[C@H](O)[C@H]2O)c1O`, the Activity is 22.3% in the assay on Rattus norvegicus [1], 26.5% in the assay with Rattus norvegicus [3], 26.5% with Rattus norvegicus [2] and 11.6% in the assay on L6.

For `O=c1c(O)c(-c2ccc(O)cc2)oc2cc(O)c([C@@H]3O[C@H](CO)[C@@H](O)[C@H](O)[C@H]3O)c(O)c12`, the Activity in the assay on Rattus norvegicus [1] was 16.7%; with Rattus norvegicus [2], 23.5%; in the assay with L6, 12.2%.

With `O=C1c2ccc(O)c([C@@H]3O[C@H](CO)[C@@H](O)[C@H](O)[C@H]3O)c2OC1(O)Cc1ccc(O)cc1` (stereo not given in full), the Activity stood at 1.99% in the assay on Rattus norvegicus [1] and 7.9% in the assay with Rattus norvegicus [2].

For `COc1cc(OC)c([C@@H]2O[C@H](CO)[C@@H](O)[C@H](O)[C@H]2O)c(OC)c1C(=O)/C=C/c1ccc(C(C)C)cc1`, the Activity in the assay with Rattus norvegicus [1] worked out at 34.9%; in the assay on Rattus norvegicus [3], 33.6%; with Rattus norvegicus [2] it was 33.6%.
